Assay results pooled from the literature.
Lines come from different studies, so protocols differ.
Tmem97: Sigma intracellular receptor 2 (Tmem97, Rattus norvegicus, UniProt Q5U3Y7)
DHFR: Dihydrofolate reductase (DHFR, Homo sapiens, UniProt P00374)

C=CC(=O)N1CCC(COCC(=O)N2CCN(c3nc(-c4cnc(N)nc4C(F)F)nc(N4CCOC[C@@H]4C)n3)CC2)CC1 — remaining binding (Calcium/calmodulin-dependent protein kinase type II subunit alpha (CAMK2A, Homo sapiens, UniProt Q9UQM7); binding; competition with immobilised ligand; 1 µM): 100%
COc1cc([C@@H]2c3cc4c(cc3[C@@H](O[C@@H]3O[C@@H]5CO[C@@H](C)O[C@H]5[C@H](O)[C@H]3O)[C@H]3COC(=O)[C@H]23)OCO4)cc(OC)c1O — inhibition (DNA topoisomerase 2-alpha (TOP2A, Homo sapiens, UniProt P11388); enzyme activity; inhibitor; 31.5 µM): 0%
COc1ccc2[nH]c3c(c2c1)[C@H]1C[C@@H]([C@H]3C)N(Cc2ccccc2)C[C@]1(C)O — inhibition (Tmem97; ligand displacement; radioligand; 1 µM): 0%
COc1cc(-c2cncc3c2CN(C)Cc2cc(N4CCNCC4)ccc2-3)cc(OC)c1OC — remaining activity (MAPK/MAK/MRK overlapping kinase (MOK, Homo sapiens, UniProt Q9UQ07); enzyme activity; inhibitor; 1 µM): 103%
Cc1cccc(C)c1NC(=S)NN=Cc1ccc(N2CCCCC2)cc1 — inhibition (DHFR; enzyme activity; inhibitor; 500 µM): 87.5%
CC(C)OC(=O)CNc1cccc(CN(Cc2ccc(-n3cccn3)cc2)S(=O)(=O)c2cccnc2)n1 — inhibition (Rho-associated protein kinase 1 (ROCK1, Homo sapiens, UniProt Q13464); enzyme activity; inhibitor; 10 µM): ≥ 50%
COc1cccc(NC(=S)NN=Cc2ccc(N3CCCCC3)cc2)c1 — inhibition (DHFR; enzyme activity; inhibitor; 500 µM): 84.9%
CNc1ncc2c(/C=C/C(=O)N3CCC(OC)CC3)nn(Cc3cccc(C(F)(F)F)c3)c2n1 — remaining activity (Mitogen-activated protein kinase kinase kinase 8 (MAP3K8, Homo sapiens, UniProt P41279); enzyme activity; inhibitor; radiometric; 1 µM): 112%
S=C(NN=Cc1ccc(N2CCCCC2)cc1)Nc1cccc(Br)c1 — inhibition (DHFR; enzyme activity; inhibitor; 500 µM): 83.7%
Cc1cc([C@@H](C)Nc2ccccc2C(=O)O)c2nc(N3CCC(F)(F)CC3)c(C#N)c(=O)n2c1 — remaining binding (Serine/threonine-protein kinase PLK1 (PLK1, Homo sapiens, UniProt P53350); binding; competition with immobilised ligand; 1 µM): 100%
Cc1ccc(CNC(=S)NN=Cc2ccc(N3CCCCC3)cc2)cc1 — inhibition (DHFR; enzyme activity; inhibitor; 500 µM): 81.4%
C[C@H]1C(=O)/C(=C/c2ccccc2)[C@H]2C[C@@H]1N(Cc1ccccc1)C[C@@]2(C)O — inhibition (Tmem97; ligand displacement; radioligand; 1 µM): 0%
